Results published in ChEMBL document CHEMBL4004857, “Synthesis and biological evaluation of novel pyrazolic chalcone derivatives as novel hepatocellular carcinoma therapeutics” (Eur J Med Chem, 2017).
Activity calls are given as the source filed them. The rule behind the calls is not given here.

Key:
MCF7 = test: Cytotoxicity against human MCF7 cells assessed as growth inhibition after 72 hrs by SRB assay; format: functional, cell-based; conditions: MCF7, 72 h
Method in brief: (§1)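 Cells seeded at 2000–3000 per well and grown 24 h at 37C, then treated in triplicate with compounds dissolved in DMSO over a 40–0.3 range for 72 h. Cells were fixed with 10% TCA for 1 h, stained with 0.4% SRB in 1% acetic acid, washed with 1% acetic acid and air-dried. Bound dye was solubilized in 10 mM Tris base and read at 515 nm. % inhibition and IC50 were calculated against DMSO-only controls.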

Homo sapiens = organism: Homo sapiens; test: Inhibition of tubulin polymerization (unknown origin)
HCT-116 = test: Cytotoxicity against human HCT116 cells assessed as growth inhibition after 72 hrs by SRB assay; format: functional, cell-based; conditions: HCT-116, 72 h; method in brief: as §1
Huh-7 [1] = test: Cytotoxicity against human HuH7 cells assessed as growth inhibition after 72 hrs by SRB assay; format: functional, cell-based; conditions: Huh-7, 72 h; method in brief: as §1
SNU-475 [2] = test: Cytotoxicity against human SNU475 cells assessed as growth inhibition after 72 hrs by SRB assay; format: functional, cell-based; conditions: SNU-475, 72 h; method in brief: as §1
Mahlavu [3] = test: Growth inhibition of human Mahlavu cells at cytotoxic IC100 measured every 10 mins for first 24 hrs and every 30 mins for remaining 48 hrs by RT-CES analysis; format: functional, cell-based
MRC5 = test: Cytotoxicity against human MRC5 cells assessed as growth inhibition after 72 hrs by SRB assay; format: cell-based; conditions: mrc5; method in brief: as §1
Mahlavu [4] = test: Cytotoxicity against human Mahlavu cells assessed as growth inhibition after 72 hrs by SRB assay; format: functional, cell-based; method in brief: as §1
HepG2 [5] = test: Cytotoxicity against human HepG2 cells assessed as growth inhibition after 72 hrs by SRB assay; format: functional, cell-based; conditions: HepG2, 72 h; method in brief: as §1
HepG2 [6] = test: Growth inhibition of human HepG2 cells at cytotoxic IC100 measured every 10 mins for first 24 hrs and every 30 mins for remaining 48 hrs by RT-CES analysis; format: functional, cell-based
Huh-7 [7] = test: Growth inhibition of human HuH7 cells at cytotoxic IC100 measured every 10 mins for first 24 hrs and every 30 mins for remaining 48 hrs by RT-CES analysis; format: functional, cell-based
SNU-475 [8] = test: Induction of apoptosis in human SNU475 cells assessed as condensed nuclei at cytotoxic IC100 measured after 48 hrs by DAPI/Annexin-V-Fluos staining based fluorescent microscopic method; format: functional, cell-based
Method in brief: (§2)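 Cells on coverslips were treated after 24 h in culture and stained 48 h later with Annexin-V-Fluos plus DAPI nuclear stain. Cells were then examined by fluorescence microscopy for Annexin V-positive cells with condensed nuclei.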

HepG2 [9] = test: Induction of apoptosis in human HepG2 cells assessed as PARP cleavage at cytotoxic IC100 measured after 24 hrs by Western blot method; format: functional, cell-based
SNU-475 [10] = test: Growth inhibition of human SNU475 cells at cytotoxic IC100 measured every 10 mins for first 24 hrs and every 30 mins for remaining 48 hrs by RT-CES analysis; format: functional, cell-based
HepG2 [11] = test: Induction of apoptosis in human HepG2 cells assessed as condensed nuclei at cytotoxic IC100 measured after 72 hrs by light microscopic method; format: functional, cell-based
SNU-475 [12] = test: Induction of apoptosis in human SNU475 cells assessed as PARP cleavage at cytotoxic IC100 measured after 24 hrs by Western blot method; format: functional, cell-based
HepG2 [13] = test: Induction of apoptosis in human HepG2 cells assessed as condensed nuclei at cytotoxic IC100 measured after 48 hrs by DAPI/Annexin-V-Fluos staining based fluorescent microscopic method; format: functional, cell-based; method in brief: as §2
MCF-12A = test: Cytotoxicity against human MCF12A cells assessed as growth inhibition after 72 hrs by SRB assay; format: cell-based; method in brief: as §1
SNU-475 [14] = test: Induction of apoptosis in human SNU475 cells assessed as condensed nuclei at cytotoxic IC100 measured after 72 hrs by light microscopic method; format: functional, cell-based

| Structure (SMILES) | IC50 (MCF7) [µM] | inhibition (Homo sapiens) | IC50 (HCT-116) [µM] | IC50 (Huh-7 [1]) [µM] | also measured |
| --- | --- | --- | --- | --- | --- |
| COc1ccc(C(=O)/C=C/c2cn(-c3ccccc3)nc2-c2ccc3c(c2)OCO3)c(OC)c1OC | 7.4 | inactive | 3.2 | 10.8 |  |
| O=C(/C=C/c1cn(-c2ccccc2)nc1-c1ccncc1)c1cc[nH]c1 | 13.6 | inactive | 15.7 | 28.8 |  |
| COc1ccc(C(=O)/C=C/c2cn(-c3ccccc3)nc2-c2ccc3c(c2)OCO3)c(OC)c1 | 14.5 | inactive | 8.6 | 19 |  |
| COc1ccc(C(=O)/C=C/c2cn(-c3ccccc3)nc2-c2ccsc2)c(OC)c1OC | 7.4 | inactive | 5.8 | 4.2 |  |
| O=C(/C=C/c1cn(-c2ccccc2)nc1-c1cccnc1)c1cc[nH]c1 | 6.9 | inactive | 7.4 | 3.3 |  |
| O=C(/C=C/c1cn(-c2ccccc2)nc1-c1ccsc1)c1ccc2c(c1)OCO2 | 5.3 | inactive | 12.2 | 22.6 |  |
| COc1ccc(C(=O)/C=C/c2cn(-c3ccccc3)nc2-c2ccncc2)c(OC)c1 | 8.8 | inactive | 4.4 | 4.4 |  |
| COc1ccc(C(=O)/C=C/c2cn(-c3ccccc3)nc2-c2cccnc2)cc1OC | 1.7 | inactive | 4.3 | 3.1 |  |
| O=C(/C=C/c1cn(-c2ccccc2)nc1-c1ccncc1)c1ccsc1 | 1.5 | inactive | 1.1 | 2.2 |  |
| COc1ccc(C(=O)/C=C/c2cn(-c3ccccc3)nc2-c2ccncc2)c(OC)c1OC | 3.3 | inactive | 1.3 | 3.7 |  |
| O=C(/C=C/c1cn(-c2ccccc2)nc1-c1ccc2c(c1)OCO2)c1cc[nH]c1 | 9.9 | inactive | 20.3 | 9.2 |  |
| O=C(/C=C/c1cn(-c2ccccc2)nc1-c1cccnc1)c1ccccc1 | 4.1 | inactive | 2 | 2.3 |  |
| O=C(/C=C/c1cn(-c2ccccc2)nc1-c1cccnc1)c1ccccn1 | 4.2 | inactive | 2.1 | 6.4 |  |
| O=C(/C=C/c1cn(-c2ccccc2)nc1-c1cccnc1)c1ccsc1 | 0.5 | inactive | 1.3 | 1.7 |  |
| COc1ccc(C(=O)/C=C/c2cn(-c3ccccc3)nc2-c2cccnc2)c(OC)c1 | 2.3 | inactive | 1.3 | 2.4 |  |
| O=C(/C=C/c1cn(-c2ccccc2)nc1-c1ccc2c(c1)OCO2)c1cccnc1 | 2.2 | inactive | 3.8 | 3.4 |  |
| O=C(/C=C/c1cn(-c2ccccc2)nc1-c1ccsc1)c1ccccc1 | 1.9 | inactive | 5.1 | 4.7 |  |
| COc1ccc(C(=O)/C=C/c2cn(-c3ccccc3)nc2-c2ccncc2)cc1OC | 4.3 | inactive | 1.2 | 2 |  |
| COc1ccc(OC)c(C(=O)/C=C/c2cn(-c3ccccc3)nc2-c2ccc3c(c2)OCO3)c1 | 5.8 | inactive | 1.3 | 6.1 |  |
| O=C(/C=C/c1cn(-c2ccccc2)nc1-c1ccc2c(c1)OCO2)c1ccccn1 | 4.1 | inactive | 6.7 | 3.4 |  |
| COc1cc(OC)c(C(=O)/C=C/c2cn(-c3ccccc3)nc2-c2ccc3c(c2)OCO3)c(OC)c1 | 11.5 | inactive | 10.8 | 6.7 |  |

| Structure (SMILES) | IC50 (MCF7) [µM] | inhibition (Homo sapiens) | IC50 (HCT-116) [µM] | IC50 (Huh-7 [1]) [µM] | also measured |
| --- | --- | --- | --- | --- | --- |
| COc1ccc(OC)c(C(=O)/C=C/c2cn(-c3ccccc3)nc2-c2ccsc2)c1 | 0.4 | inactive | 3.4 | 2.1 |  |
| COc1cc(OC)c(C(=O)/C=C/c2cn(-c3ccccc3)nc2-c2ccncc2)c(OC)c1 | 1.6 | inactive | 0.6 | 2.6 | IC50 (SNU-475 [2]): 1.4 µM; growth inhibition (GI) (Mahlavu [3]): Active; IC50 (MRC5): Non-Toxic; IC50 (Mahlavu [4]): 1.1 µM; IC50 (HepG2 [5]): 1.7 µM; growth inhibition (GI) (HepG2 [6]): Active; growth inhibition (GI) (Huh-7 [7]): Active; Activity (SNU-475 [8]): Active; Activity (HepG2 [9]): Active; growth inhibition (GI) (SNU-475 [10]): Active; Activity (HepG2 [11]): Active; Activity (SNU-475 [12]): Active; Activity (HepG2 [13]): Active; IC50 (MCF-12A): 8.2 µM; Activity (SNU-475 [14]): Active |
| O=C(/C=C/c1cn(-c2ccccc2)nc1-c1ccncc1)c1ccc2c(c1)OCO2 | 0.8 | inactive | 5.3 | 0.4 |  |
| COc1ccc(C(=O)/C=C/c2cn(-c3ccccc3)nc2-c2ccc3c(c2)OCO3)cc1OC | 11.7 | inactive | 11.4 | 15.4 |  |
| COc1cc(C(=O)/C=C/c2cn(-c3ccccc3)nc2-c2cccnc2)cc(OC)c1OC | 14.5 | inactive | 8.6 | 1.9 |  |
| COc1cc(C(=O)/C=C/c2cn(-c3ccccc3)nc2-c2ccsc2)cc(OC)c1OC | 4.9 | inactive | 3.2 | 3.6 |  |
| COc1cc(OC)c(C(=O)/C=C/c2cn(-c3ccccc3)nc2-c2ccsc2)c(OC)c1 | 2.7 | inactive | 5.2 | 6.1 |  |
| O=C(/C=C/c1cn(-c2ccccc2)nc1-c1ccc2c(c1)OCO2)c1ccsc1 | 4.9 | inactive | 8.9 | 3.2 |  |
| COc1cc(C(=O)/C=C/c2cn(-c3ccccc3)nc2-c2ccc3c(c2)OCO3)cc(OC)c1OC | 10.9 | inactive | 8.3 | 11.7 |  |
| COc1ccc(C(=O)/C=C/c2cn(-c3ccccc3)nc2-c2ccsc2)c(OC)c1 | 9 | inactive | 2.2 | 3 |  |
| COc1ccc(C(=O)/C=C/c2cn(-c3ccccc3)nc2-c2cccnc2)c(OC)c1OC | 1.4 | inactive | 1.1 | 2.3 |  |
| O=C(/C=C/c1cn(-c2ccccc2)nc1-c1ccc2c(c1)OCO2)c1ccc2c(c1)OCO2 | 17.5 | inactive | 27.2 | 9.9 |  |
| COc1cc(C(=O)/C=C/c2cn(-c3ccccc3)nc2-c2ccncc2)cc(OC)c1OC | 3.5 | inactive | 0.3 | 3.5 |  |
| O=C(/C=C/c1cn(-c2ccccc2)nc1-c1cccnc1)c1c[nH]c2ccccc12 | 2.6 | inactive | 6.4 | 3.2 |  |
| COc1ccc(C(=O)/C=C/c2cn(-c3ccccc3)nc2-c2ccsc2)cc1OC | 2.8 | inactive | 1.6 | 2.9 |  |
| O=C(/C=C/c1cn(-c2ccccc2)nc1-c1cccnc1)c1ccc2c(c1)OCO2 | 5.6 | inactive | 1.8 | 6.7 |  |
| Nc1nc(Cl)nc2c1ncn2[C@H]1C[C@H](O)[C@@H](CO)O1 [CLADRIBINE] | 2 |  | 0.3 | 1.8 |  |
| O=C(/C=C/c1cn(-c2ccccc2)nc1-c1ccncc1)c1ccccc1 | 3.4 | inactive | 3.1 | 1.8 |  |
| O=C(/C=C/c1cn(-c2ccccc2)nc1-c1ccc2c(c1)OCO2)c1ccccc1 | 11.1 | inactive | 1.16 | 10.5 |  |
| O=c1[nH]cc(F)c(=O)[nH]1 [FLUOROURACIL] | 1.4 |  | 18.4 | 21 |  |
